Reference: ChEMBL document CHEMBL1138555, “N-acylated and N,N'-diacylated imidazolidine-2-thione derivatives and N,N'-diacylated tetrahydropyrimidine-2(1H)-thione analogues: synthesis and antiproliferative activity” (Eur J Med Chem, 2009)

Key:
MT4 = experiment: Antiproliferative activity against human MT4 cells assessed as reduction of growth by MTT assay; assay type: functional, cell-based
In short: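 MT-4 lymphoblastoid T cells (ATCC) in RPMI 1640 with 10% FCS, penicillin/streptomycin, checked for mycoplasma. 1 × 10⁴ mock-infected cells per well with serial dilutions from a 100 mM DMSO stock. Incubated 4 days at 37 °C, viable cells counted by MTT. IC50 versus untreated controls by linear regression. Mean of three separate experiments.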

MOLT-4 = experiment: Growth inhibition of human MOLT4 cells after 48 hrs by sulforhodamine B assay; assay type: functional; conditions: MOLT-4, 48 h
In short: (§1)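 NCI screen panel. Five 10-fold concentrations from 10^-4 to 10^-8 M. Exposure for the last 48 h of a 72 h incubation. Growth estimated by sulforhodamine B protein assay. GI50 is the concentration giving 50% growth inhibition. Where that level was not reached or was exceeded, the value is given as above or below the highest or lowest concentration tested.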

RXF 393 = experiment: Growth inhibition of human RXF393 cells after 48 hrs by sulforhodamine B assay; assay type: functional; conditions: RXF 393, 48 h; in short: as §1
NCI-H460 = experiment: Growth inhibition of human NCI-H460 cells after 48 hrs by sulforhodamine B assay; assay type: functional; conditions: NCI-H460, 48 h; in short: as §1
HOP-92 = experiment: Growth inhibition of human HOP92 cells after 48 hrs by sulforhodamine B assay; assay type: functional; conditions: HOP-92, 48 h; in short: as §1
PC-3 = experiment: Growth inhibition of human PC3 cells after 48 hrs by sulforhodamine B assay; assay type: functional; conditions: PC-3, 48 h; in short: as §1
HT-29 = experiment: Growth inhibition of human HT-29 cells after 48 hrs by sulforhodamine B assay; assay type: functional; conditions: HT-29, 48 h; in short: as §1
ACHN = experiment: Growth inhibition of human ACHN cells after 48 hrs by sulforhodamine B assay; assay type: functional; in short: as §1
SK-MEL-28 = experiment: Growth inhibition of human SK-MEL-28 cells after 48 hrs by sulforhodamine B assay; assay type: functional; conditions: SK-MEL-28, 48 h; in short: as §1
A549 = experiment: Growth inhibition of human A549 cells after 48 hrs by sulforhodamine B assay; assay type: functional; conditions: A549, 48 h; in short: as §1
HL-60(TB) = experiment: Growth inhibition of human HL-60(TB) cells after 48 hrs by sulforhodamine B assay; assay type: functional; conditions: HL-60, 48 h
In short: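 NCI 60-cell-line screen protocol: cells exposed to compound at five 10-fold dilutions from 10^-4 to 10^-8 M for the last 48 h of a 72 h incubation. Sulforhodamine B protein assay estimated viability/growth. GI50 (50% growth inhibition) derived; where not reached or exceeded, reported as greater or less than the highest or lowest concentration tested.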

OVCAR-3 = experiment: Growth inhibition of human OVCAR-3 cells after 48 hrs by sulforhodamine B assay; assay type: functional; conditions: OVCAR-3, 48 h; in short: as §1
U-251 = experiment: Growth inhibition of human U251 cells after 48 hrs by sulforhodamine B assay; assay type: functional; conditions: U-251, 48 h
In short: (§2)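 NCI in vitro panel screen. Compounds tested at five 10-fold dilutions, 10^-4 to 10^-8 M. Cells in 96-well plates were exposed for the last 48 h of a 72 h incubation. Viability/growth was read by sulforhodamine B protein assay. GI50 is the concentration giving 50% growth inhibition. Values beyond the tested range are reported as greater or less than the maximum or minimum concentration.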

NCI-H322M = experiment: Growth inhibition of human NCI-H322M cells after 48 hrs by sulforhodamine B assay; assay type: functional; in short: as §1
MDA-MB-435 = experiment: Growth inhibition of human MDA-MB-435 cells after 48 hrs by sulforhodamine B assay; assay type: functional; conditions: MDA-MB-435, 48 h; in short: as §1
SN12C = experiment: Growth inhibition of human SN12C cells after 48 hrs by sulforhodamine B assay; assay type: functional; in short: as §2
LOX IMVI = experiment: Growth inhibition of human LOXIMVI cells after 48 hrs by sulforhodamine B assay; assay type: functional; in short: as §1
HCT-15 = experiment: Growth inhibition of human HCT15 cells after 48 hrs by sulforhodamine B assay; assay type: functional; conditions: HCT-15, 48 h; in short: as §1
K562 = experiment: Growth inhibition of human K562 cells after 48 hrs by sulforhodamine B assay; assay type: functional; conditions: K562, 48 h; in short: as §1
KM12 = experiment: Growth inhibition of human KM12 cells after 48 hrs by sulforhodamine B assay; assay type: functional; conditions: KM12, 48 h; in short: as §1
OVCAR-8 = experiment: Growth inhibition of human OVCAR8 cells after 48 hrs by sulforhodamine B assay; assay type: functional; conditions: OVCAR-8, 48 h; in short: as §1
SNB-75 = experiment: Growth inhibition of human SNB75 cells after 48 hrs by sulforhodamine B assay; assay type: functional; conditions: SNB-75, 48 h; in short: as §2
NCI-H23 = experiment: Growth inhibition of human NCI-H23 cells after 48 hrs by sulforhodamine B assay; assay type: functional; conditions: NCI-H23, 48 h; in short: as §1
SR = experiment: Growth inhibition of human SR cells after 48 hrs by sulforhodamine B assay; assay type: functional; in short: as §2
COLO 205 = experiment: Growth inhibition of human COLO205 cells after 48 hrs by sulforhodamine B assay; assay type: functional; conditions: COLO 205, 48 h; in short: as §1
UACC-62 = experiment: Growth inhibition of human UACC62 cells after 48 hrs by sulforhodamine B assay; assay type: functional; conditions: UACC-62, 48 h; in short: as §2
MDA-MB-231 = experiment: Growth inhibition of human MDA-MB-231 cells after 48 hrs by sulforhodamine B assay; assay type: functional; conditions: MDA-MB-231, 48 h; in short: as §1
NCI/ADR-RES = experiment: Growth inhibition of human NCI/ADR-RES cells after 48 hrs by sulforhodamine B assay; assay type: functional; in short: as §1
EKVX = experiment: Growth inhibition of human EKVX cells after 48 hrs by sulforhodamine B assay; assay type: functional; in short: as §1
HOP-62 = experiment: Growth inhibition of human HOP62 cells after 48 hrs by sulforhodamine B assay; assay type: functional; conditions: HOP-62, 48 h; in short: as §1
[1] = Growth inhibition of human […] cells after 48 hrs by sulforhodamine B assay; assay type: functional; in short: as §1
TK-10 = experiment: Growth inhibition of human TK10 cells after 48 hrs by sulforhodamine B assay; assay type: functional; conditions: TK-10, 48 h; in short: as §2
UO-31 = experiment: Growth inhibition of human UO31 cells after 48 hrs by sulforhodamine B assay; assay type: functional; conditions: UO-31, 48 h; in short: as §2
SK-MEL-2 = experiment: Growth inhibition of human SK-MEL-2 cells after 48 hrs by sulforhodamine B assay; assay type: functional; conditions: SK-MEL-2, 48 h; in short: as §1
SF-295 = experiment: Growth inhibition of human SF295 cells after 48 hrs by sulforhodamine B assay; assay type: functional; conditions: SF-295, 48 h; in short: as §1
SNB-19 = experiment: Growth inhibition of human SNB19 cells after 48 hrs by sulforhodamine B assay; assay type: functional; conditions: SNB-19, 48 h; in short: as §2
CAKI-1 = experiment: Growth inhibition of human Caki1 cells after 48 hrs by sulforhodamine B assay; assay type: functional; conditions: CAKI-1, 48 h; in short: as §1
SW-620 = experiment: Growth inhibition of human SW620 cells after 48 hrs by sulforhodamine B assay; assay type: functional; conditions: SW-620, 48 h; in short: as §2
SK-MEL-5 = experiment: Growth inhibition of human SK-MEL-5 cells after 48 hrs by sulforhodamine B assay; assay type: functional; conditions: SK-MEL-5, 48 h; in short: as §1
IGROV-1 = experiment: Growth inhibition of human IGROV1 cells after 48 hrs by sulforhodamine B assay; assay type: functional; conditions: IGROV-1, 48 h; in short: as §1
SK-OV-3 = experiment: Growth inhibition of human SKOV3 cells after 48 hrs by sulforhodamine B assay; assay type: functional; conditions: SK-OV-3, 48 h; in short: as §1
Malme-3M = experiment: Growth inhibition of human MALME-3M cells after 48 hrs by sulforhodamine B assay; assay type: functional; in short: as §1
DU-145 = experiment: Growth inhibition of human DU145 cells after 48 hrs by sulforhodamine B assay; assay type: functional; conditions: DU-145, 48 h; in short: as §1
BT-549 = experiment: Growth inhibition of human BT549 cells after 48 hrs by sulforhodamine B assay; assay type: functional; conditions: BT-549, 48 h; in short: as §1
M14 = experiment: Growth inhibition of human M14 cells after 48 hrs by sulforhodamine B assay; assay type: functional; conditions: M14, 48 h; in short: as §1
OVCAR-4 = experiment: Growth inhibition of human OVCAR4 cells after 48 hrs by sulforhodamine B assay; assay type: functional; conditions: OVCAR-4, 48 h; in short: as §1
UACC-257 = experiment: Growth inhibition of human UACC257 cells after 48 hrs by sulforhodamine B assay; assay type: functional; conditions: UACC-257, 48 h; in short: as §2
786-0 = experiment: Growth inhibition of human 786-0 cells after 48 hrs by sulforhodamine B assay; assay type: functional; conditions: 786-0, 48 h; in short: as §1
HCT-116 = experiment: Growth inhibition of human HCT116 cells after 48 hrs by sulforhodamine B assay; assay type: functional; conditions: HCT-116, 48 h; in short: as §1

CC(C)(C)C(=O)/C(C#N)=C/N1CCN(C(=O)c2ccco2)C1=S
IC50 (MT4): 14 µM

O=C(c1cccc2ccccc12)N1CCN(C(=O)c2cccc3ccccc23)C1=S
IC50 (MT4): 13 µM

O=C(c1ccccc1Cl)N1CCCN(C(=O)c2ccccc2Cl)C1=S
IC50 (MT4): > 100 µM

O=C(c1cccs1)N1CCCN(C(=O)c2cccs2)C1=S
IC50 (MT4): > 100 µM

Cc1ccc(C(=O)N2CCCN(C(=O)c3ccc(C)cc3)C2=S)cc1
IC50 (MT4): > 100 µM

COc1cc(C(=O)N2CCCN(C(=O)c3cc(OC)c(OC)c(OC)c3)C2=S)cc(OC)c1OC
IC50 (MT4): > 100 µM

O=C(c1ccc(Cl)cc1)N1CCCN(C(=O)c2ccc(Cl)cc2)C1=S
IC50 (MT4): 38 µM

O=C(c1cc(Cl)cc(Cl)c1)N1CCCN(C(=O)c2cc(Cl)cc(Cl)c2)C1=S
IC50 (MT4): 30 µM

COc1ccc(C(=O)N2CCN(C(=O)c3ccc(OC)cc3)C2=S)cc1
IC50 (MT4): > 100 µM

O=C(C(=CN1CCN(C(=O)c2ccco2)C1=S)C(=O)c1ccccc1)c1ccccc1
GI50 (MOLT-4): 15.2 µM | GI50 (RXF 393): 5.8 µM | GI50 (NCI-H460): 2.4 µM | GI50 (HOP-92): 27 µM | GI50 (PC-3): 23.6 µM | GI50 (HT-29): 16.9 µM | GI50 (ACHN): 5.8 µM | GI50 (SK-MEL-28): 17.8 µM | GI50 (A549): 11.3 µM | GI50 (HL-60(TB)): 9.9 µM | GI50 (OVCAR-3): 7.3 µM | GI50 (U-251): 2.7 µM | GI50 (NCI-H322M): 2.2 µM | GI50 (MDA-MB-435): 7.2 µM | GI50 (SN12C): 6.1 µM | GI50 (LOX IMVI): 1.2 µM | GI50 (HCT-15): 2.6 µM | GI50 (K562): 3.2 µM | GI50 (KM12): 2.3 µM | GI50 (OVCAR-8): 16.2 µM | GI50 (SNB-75): 27.4 µM | GI50 (NCI-H23): 7 µM | GI50 (SR): 1.3 µM | GI50 (COLO 205): 20 µM | GI50 (UACC-62): 6.9 µM | GI50 (MDA-MB-231): 7.4 µM | GI50 (NCI/ADR-RES): 9.2 µM | GI50 (EKVX): 8.1 µM | GI50 (HOP-62): 15.9 µM | GI50 [1]: 8.4 µM | GI50 (TK-10): 6.9 µM | GI50 (UO-31): 8.7 µM | GI50 (SK-MEL-2): 12.1 µM | GI50 (SF-295): 11.1 µM | GI50 (SNB-19): 29.2 µM | GI50 (CAKI-1): 7 µM | GI50 (SW-620): 8.7 µM | GI50 (SK-MEL-5): 10.9 µM | GI50 (IGROV-1): 5.6 µM | GI50 (SK-OV-3): 41.8 µM | GI50 (Malme-3M): 3.1 µM | GI50 (DU-145): 12.4 µM | GI50 (BT-549): 10 µM | GI50 (M14): 7 µM | GI50 (OVCAR-4): 16.1 µM | GI50 (UACC-257): 11.7 µM | GI50 (786-0): 8.2 µM | GI50 (HCT-116): 7.9 µM | IC50 (MT4): 7 µM

CCOC(=O)/C(=C/N1CCN(C(=O)c2ccco2)C1=O)C(=O)c1ccccc1
IC50 (MT4): 43 µM

O=C(c1ccccc1)N1CCN(C(=O)c2ccccc2)C1=S
IC50 (MT4): 94 µM

Cc1ccc(C(=O)N2CCN(C=O)C2=S)cc1
IC50 (MT4): 31 µM

Cc1ccccc1C(=O)N1CCN(C(=O)c2ccccc2C)C1=S
IC50 (MT4): > 100 µM

CC(C)(C)C(=O)N1CCN(C=O)C1=S
IC50 (MT4): 43 µM

CC(=O)N1CCN(C(C)=O)C1=S
IC50 (MT4): > 100 µM

O=C(c1cccc([N+](=O)[O-])c1)N1CCN(C(=O)c2cccc([N+](=O)[O-])c2)C1=S
IC50 (MT4): > 100 µM
